The target of assay [1] is T1, Preprocathepsin c, putative (Plasmodium falciparum 3D7) (UniProt Q8I0V1).
T1 sequence (whole entry): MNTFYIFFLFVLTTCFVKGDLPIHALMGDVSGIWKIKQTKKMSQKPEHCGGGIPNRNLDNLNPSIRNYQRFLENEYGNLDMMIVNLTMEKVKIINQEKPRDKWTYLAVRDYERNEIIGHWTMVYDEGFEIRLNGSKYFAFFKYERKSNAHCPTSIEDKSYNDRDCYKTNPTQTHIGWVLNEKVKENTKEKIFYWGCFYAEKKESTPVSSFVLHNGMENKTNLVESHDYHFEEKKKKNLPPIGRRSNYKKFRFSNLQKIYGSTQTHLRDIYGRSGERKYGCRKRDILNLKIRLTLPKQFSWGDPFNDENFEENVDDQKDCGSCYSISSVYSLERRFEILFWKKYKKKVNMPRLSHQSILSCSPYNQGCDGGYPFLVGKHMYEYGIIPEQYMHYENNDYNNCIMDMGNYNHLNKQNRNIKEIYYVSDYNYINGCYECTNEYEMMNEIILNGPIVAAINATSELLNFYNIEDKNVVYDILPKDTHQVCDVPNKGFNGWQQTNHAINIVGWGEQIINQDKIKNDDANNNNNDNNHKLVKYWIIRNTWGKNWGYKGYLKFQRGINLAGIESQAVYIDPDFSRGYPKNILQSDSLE
In words: Inhibition of Plasmodium falciparum 3D7 PFL2290w by fluorescence spectrophotometry.

The target in assay [2] is T2, Probable cathepsin C (Plasmodium falciparum 3D7) (UniProt Q8IIJ9).
T2 sequence (whole entry): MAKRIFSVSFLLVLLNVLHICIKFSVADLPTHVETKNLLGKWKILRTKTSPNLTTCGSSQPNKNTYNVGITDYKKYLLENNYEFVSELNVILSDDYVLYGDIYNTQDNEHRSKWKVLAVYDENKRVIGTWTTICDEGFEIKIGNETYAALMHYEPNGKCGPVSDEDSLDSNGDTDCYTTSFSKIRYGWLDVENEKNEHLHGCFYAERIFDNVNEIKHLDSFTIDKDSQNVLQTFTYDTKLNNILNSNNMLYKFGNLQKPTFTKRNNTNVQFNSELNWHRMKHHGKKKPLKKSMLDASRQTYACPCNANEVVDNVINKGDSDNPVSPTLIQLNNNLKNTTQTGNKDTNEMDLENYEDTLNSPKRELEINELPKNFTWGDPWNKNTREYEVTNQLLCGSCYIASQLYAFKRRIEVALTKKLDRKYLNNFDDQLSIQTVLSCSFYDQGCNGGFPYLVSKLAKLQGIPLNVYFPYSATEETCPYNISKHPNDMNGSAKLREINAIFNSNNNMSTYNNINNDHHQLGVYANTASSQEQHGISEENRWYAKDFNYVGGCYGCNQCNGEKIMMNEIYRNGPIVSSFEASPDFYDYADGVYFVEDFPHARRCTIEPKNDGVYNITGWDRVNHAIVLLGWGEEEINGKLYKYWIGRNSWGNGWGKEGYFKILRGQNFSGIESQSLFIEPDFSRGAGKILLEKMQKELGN
Kind of assay: Inhibition of Plasmodium falciparum 3D7 cathepsin C by fluorescence spectrophotometry.

Assay [3] relates to Plasmodium falciparum. Kind of assay: Antiplasmodial activity against Plasmodium falciparum schizont infected in human erythrocytes assessed as effect on schizont morphology at 1 to 50 uM after 24 by propidium iodide staining-based FACS analysis. Format: functional, organism-based. (Flow cytometry measures light scatter and fluorescence of single cells or particles in a stream.)

Assay [4] concerns Plasmodium falciparum. In words: Antiplasmodial activity against Plasmodium falciparum schizont infected in human erythrocytes assessed as inhibition of ring-stage parasite growth at 1 to 50 uM after 24 by propidium iodide staining-based FACS analysis. It is filed as functional, organism-based.
Assay [5] has as its system Plasmodium falciparum. Kind of assay: Antiplasmodial activity against Plasmodium falciparum infected in human erythrocytes assessed as effect on parasite morphology by Giemsa staining. Format: functional, organism-based. In outline: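 Giemsa-stained thin blood films were read from schizonts exposed at 36 h post invasion to 10 µM inhibitor, to assess rupture and morphology.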

Assay [6] has as its target T3, Falcipain-3 (Plasmodium falciparum 3D7) (UniProt Q8IIL0).
T3 sequence (whole entry): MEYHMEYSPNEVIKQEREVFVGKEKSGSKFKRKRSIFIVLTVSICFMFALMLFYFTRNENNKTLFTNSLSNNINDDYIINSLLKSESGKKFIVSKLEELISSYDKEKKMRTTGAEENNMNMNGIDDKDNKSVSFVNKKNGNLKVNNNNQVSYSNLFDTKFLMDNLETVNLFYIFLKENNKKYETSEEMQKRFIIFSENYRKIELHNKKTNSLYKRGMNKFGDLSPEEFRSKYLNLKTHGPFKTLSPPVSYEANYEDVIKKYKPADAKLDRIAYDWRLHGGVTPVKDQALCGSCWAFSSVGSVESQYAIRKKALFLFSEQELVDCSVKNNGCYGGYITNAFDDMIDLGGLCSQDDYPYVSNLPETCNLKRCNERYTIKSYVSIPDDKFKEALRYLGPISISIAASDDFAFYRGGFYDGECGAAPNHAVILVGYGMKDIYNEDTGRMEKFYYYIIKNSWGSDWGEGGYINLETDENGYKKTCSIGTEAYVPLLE
In words: Inhibition of Plasmodium falciparum 3D7 falcipain-3 by fluorescence spectrophotometry.

Assay [7] addresses T4, Protease, putative (Plasmodium falciparum 3D7) (UniProt Q8I1Y2).
T4 sequence (whole entry): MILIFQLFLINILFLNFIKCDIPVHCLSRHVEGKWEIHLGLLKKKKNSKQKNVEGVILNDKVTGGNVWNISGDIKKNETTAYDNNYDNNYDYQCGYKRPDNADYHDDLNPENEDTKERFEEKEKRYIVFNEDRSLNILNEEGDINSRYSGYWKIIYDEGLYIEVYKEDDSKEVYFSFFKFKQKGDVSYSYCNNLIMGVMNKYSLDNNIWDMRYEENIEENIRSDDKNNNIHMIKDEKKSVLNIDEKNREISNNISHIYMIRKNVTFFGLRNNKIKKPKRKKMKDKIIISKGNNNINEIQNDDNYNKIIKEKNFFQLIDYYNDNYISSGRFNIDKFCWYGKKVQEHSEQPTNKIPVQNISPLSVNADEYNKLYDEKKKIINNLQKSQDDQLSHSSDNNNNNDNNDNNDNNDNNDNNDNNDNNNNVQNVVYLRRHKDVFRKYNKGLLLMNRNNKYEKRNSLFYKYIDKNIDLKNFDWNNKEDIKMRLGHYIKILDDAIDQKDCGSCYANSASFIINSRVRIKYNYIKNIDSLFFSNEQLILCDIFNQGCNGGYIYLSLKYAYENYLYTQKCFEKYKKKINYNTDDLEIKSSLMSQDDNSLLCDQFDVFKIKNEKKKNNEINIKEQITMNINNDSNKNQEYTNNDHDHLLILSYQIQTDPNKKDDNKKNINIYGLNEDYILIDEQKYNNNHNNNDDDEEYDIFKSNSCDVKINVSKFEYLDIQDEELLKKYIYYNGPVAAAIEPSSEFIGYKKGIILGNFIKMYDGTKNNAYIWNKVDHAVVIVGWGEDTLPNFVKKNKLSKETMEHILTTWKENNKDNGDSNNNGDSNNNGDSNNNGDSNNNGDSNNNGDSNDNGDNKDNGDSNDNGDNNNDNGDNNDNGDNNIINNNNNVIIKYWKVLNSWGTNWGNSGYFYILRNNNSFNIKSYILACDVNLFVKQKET
In words: Inhibition of Plasmodium falciparum 3D7 PFD0230c by fluorescence spectrophotometry.

This is an account of results in ChEMBL document CHEMBL1240337, “Identification of proteases that regulate erythrocyte rupture by the malaria parasite Plasmodium falciparum” (Nat Chem Biol, 2008).

Structures are written as SMILES. The source made the active and inactive calls. No cut-off for these calls is given here.

Turning to `CCC[C@H](N)C(=O)N[C@H](/C=C/S(=O)(=O)c1ccccc1)CCc1ccccc1`, in assay [1], the inhibition entry was “inactive”. The inhibition entry (in assay [2]; with Plasmodium falciparum [4]; in assay [6]; in assay [7]) was “Active” throughout. Moreover, the result in the assay with Plasmodium falciparum [3] and in the assay on Plasmodium falciparum [5] was inactive.

Regarding `C[C@H](N)C(=O)N[C@H](/C=C/S(=O)(=O)c1ccccc1)CCc1ccccc1`, in assay [1], the inhibition entry was “inactive”. The inhibition result (in assay [2]; in the assay with Plasmodium falciparum [4]; in assay [6]; in assay [7]) was “Active” each time. For the same compound, the result in the assay on Plasmodium falciparum [3] and in the assay with Plasmodium falciparum [5] was inactive.
